According to ChEMBL document CHEMBL1275519, “In vivo pharmacodynamics of ceftobiprole against multiple bacterial pathogens in murine thigh and lung infection models” (Antimicrob Agents Chemother, 2008):
Converted amounts (≈) assume the structure as drawn.

Experiments:
[1] = T>MIC in Streptococcus pneumoniae CDC 1329 infected CD1 neutropenic mouse at static dose of 2.93 mg/kg, sc administered every 6 hrs; type: functional; settings: route subcutaneous
How it was run: (§1)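 Neutropenic mice (cyclophosphamide i.p. 150 and 100 mg/kg, 4 and 1 days pre-infection) given 0.1 ml thigh inoculum (1:10 dilution of 10^8 CFU/ml), then treated from 2 h post-infection for 24 h with s.c. ceftobiprole medocaril (0.010–160 mg/kg) at varied intervals. Thigh CFU plated from homogenates. Static dose came from a sigmoid Hill model, and T>MIC was estimated from mouse PK and MIC.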

[2] = T>MIC in Staphylococcus aureus ATCC 29213 infected CD1 neutropenic mouse at static dose of 3.78 mg/kg, sc administered every 6 hrs; type: functional; settings: route subcutaneous; how it was run: as §1
[3] = T>MIC in Staphylococcus aureus ATCC 33591 infected CD1 neutropenic mouse at 2-log kill dose of 15.3 mg/kg, sc administered every 6 hrs; type: functional; settings: route subcutaneous
[4] = Cmax in CD1 neutropenic mouse with bacterial infection in thigh at 10 mg/kg, sc; settings: in vivo
[5] = T>MIC in methicillin-resistant Staphylococcus aureus 11888 infected CD1 neutropenic mouse at 2-log kill dose of 40.2 mg/kg, sc administered every 6 hrs; type: functional; settings: route subcutaneous
[6] = T>MIC in Escherichia coli ATCC 25922 infected CD1 neutropenic mouse at static dose of 8.25 mg/kg, sc administered every 6 hrs; type: functional; settings: route subcutaneous; how it was run: as §1
[7] = tested on: Enterobacter cloacae; assay: Antimicrobial activity against Enterobacter cloacae 4567 by broth dilution method; type: functional
How it was run: (§2)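 Ceftobiprole MIC determined by CLSI (NCCLS) broth microdilution.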

[8] = T>MIC in Streptococcus pneumoniae MNO-418 infected CD1 neutropenic mouse at static dose of 0.238 mg/kg, sc administered every 6 hrs; type: functional; settings: route subcutaneous; how it was run: as §1
[9] = Cmax in CD1 neutropenic mouse with bacterial infection in thigh at 40 mg/kg, sc; type: ADME, organism-based; design: dose 40 mg/kg, route subcutaneous; settings: in vivo
How it was run: (§3)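 Neutropenic thigh-infected mice (cyclophosphamide i.p. 150 mg/kg day −4, 100 mg/kg day −1) given single s.c. ceftobiprole medocaril doses; two groups of three mice per dose bled retro-orbitally at 0.5–6 h, each animal 3–4 times. Total serum drug measured by agar diffusion bioassay with E. coli NIH-J (linear 0.25–256 μg/ml). Cmax, t1/2 and AUC from one-compartment model.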

[10] = T>MIC in methicillin-resistant Staphylococcus aureus 12248 infected CD1 neutropenic mouse at static dose of 29.2 mg/kg, sc administered every 6 hrs; type: functional; settings: route subcutaneous
[11] = T>MIC in Streptococcus pneumoniae CDC-145 infected CD1 neutropenic mouse at static dose of 0.956 mg/kg, sc administered every 6 hrs; type: functional; settings: route subcutaneous; how it was run: as §1
[12] = AUC in CD1 neutropenic mouse with bacterial infection in thigh at 160 mg/kg, sc; type: ADME, organism-based; design: dose 160 mg/kg, route subcutaneous; settings: plasma; how it was run: as §3
[13] = T>MIC in Staphylococcus aureus […] infected CD1 neutropenic mouse at 2-log kill dose of 10.3 mg/kg, sc administered every 6 hrs; type: functional; settings: route subcutaneous
[14] = T>MIC in Streptococcus pneumoniae CDC-145 infected CD1 neutropenic mouse at 2-log kill dose of 3.27 mg/kg, sc administered every 6 hrs; type: functional; settings: route subcutaneous
[15] = T>MIC in Staphylococcus aureus ATCC Smith infected CD1 neutropenic mouse at static dose of 4.21 mg/kg, sc administered every 6 hrs; type: functional; settings: route subcutaneous; how it was run: as §1
[16] = T>MIC in Klebsiella pneumoniae infected CD1 neutropenic mouse at 2-log kill dose of 43.8 mg/kg, sc administered every 6 hrs; type: functional; settings: route subcutaneous
[17] = T>MIC in methicillin-resistant Staphylococcus aureus 11888 infected CD1 neutropenic mouse at static dose of 22.6 mg/kg, sc administered every 6 hrs; type: functional; settings: route subcutaneous
[18] = T>MIC in Staphylococcus aureus ATCC 29213 infected CD1 neutropenic mouse at 2-log kill dose of 15.4 mg/kg, sc administered every 6 hrs; type: functional; settings: route subcutaneous
[19] = T>MIC in Staphylococcus aureus ATCC 33591 infected CD1 neutropenic mouse at static dose of 7.91 mg/kg, sc administered every 6 hrs; type: functional; settings: route subcutaneous; how it was run: as §1
[20] = T>MIC in Streptococcus pneumoniae MNO-418 infected CD1 neutropenic mouse at 2-log kill dose of 0.624 mg/kg, sc administered every 6 hrs; type: functional; settings: route subcutaneous
[21] = tested on: Staphylococcus aureus; assay: Antimicrobial activity against methicillin-resistant Staphylococcus aureus 22115 by broth dilution method; type: functional
How it was run: (§4)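 Ceftobiprole MIC by broth microdilution per Clinical and Laboratory Standards Institute (formerly NCCLS) methods, using ceftobiprole standard powder.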

[22] = tested on: Streptococcus pneumoniae; assay: Antimicrobial activity against Streptococcus pneumoniae CDC 145 by broth dilution method; type: functional; how it was run: as §2
[23] = Half life in CD1 neutropenic mouse with bacterial infection in thigh at 40 mg/kg, sc; type: ADME, organism-based; design: dose 40 mg/kg, route subcutaneous; settings: in vivo; how it was run: as §3
[24] = Cmax in CD1 neutropenic mouse with bacterial infection in thigh at 160 mg/kg, sc; type: ADME, organism-based; design: dose 160 mg/kg, route subcutaneous; settings: in vivo; how it was run: as §3
[25] = tested on: Staphylococcus aureus; assay: Antimicrobial activity against Staphylococcus aureus ATCC Smith by broth dilution method; type: functional; how it was run: as §4
[26] = T>MIC in Pseudomonas aeruginosa ATCC 27853 infected CD1 neutropenic mouse at static dose of 25.2 mg/kg, sc administered every 3 hrs; type: functional; settings: route subcutaneous; how it was run: as §1
[27] = T>MIC in Streptococcus pneumoniae CDC 673 infected CD1 neutropenic mouse at 2-log kill dose of 29 mg/kg, sc administered every 6 hrs; type: functional; settings: route subcutaneous
[28] = tested on: Staphylococcus aureus; assay: Antimicrobial activity against Staphylococcus aureus ATCC 22923 by broth dilution method; type: functional; how it was run: as §4
[29] = tested on: Klebsiella pneumoniae; assay: Antimicrobial activity against Klebsiella pneumoniae ATCC 43816 by broth dilution method; type: functional; how it was run: as §2
[30] = T>MIC in methicillin-resistant Staphylococcus aureus 22115 infected CD1 neutropenic mouse at 2-log kill dose of 34.4 mg/kg, sc administered every 6 hrs; type: functional; settings: route subcutaneous
[31] = tested on: Staphylococcus aureus; assay: Antimicrobial activity against methicillin-resistant Staphylococcus aureus WIS-1 by broth dilution method; type: functional; how it was run: as §4
[32] = Half life in CD1 neutropenic mouse with bacterial infection in thigh at 10 mg/kg, sc; settings: in vivo
[33] = tested on: Streptococcus pneumoniae; assay: Antimicrobial activity against Streptococcus pneumoniae ATCC 10813 by broth dilution method; type: functional; how it was run: as §2

Compound: Nc1nc(/C(=N/O)C(=O)N[C@@H]2C(=O)N3C(C(=O)O)=C(/C=C4\CCN([C@@H]5CCNC5)C4=O)CS[C@H]23)ns1 [CEFTOBIPROLE]
- fT>MIC [1]: 22.2%
- fT>MIC [2]: 18.9%
- fT>MIC [3]: 24.4%
- Cmax [4]: 10800 ng/mL
- fT>MIC [5]: 27.4%
- fT>MIC [6]: 41.9%
- MIC [7]: 0.5 µg/mL (≈ 0.935 µM)
- fT>MIC [8]: 21.3%
- Cmax [9]: 31200 ng/mL
- fT>MIC [10]: 24.5%
- fT>MIC [11]: 15.2%
- AUC [12]: 213 µg·h/mL
- fT>MIC [13]: 26.5%
- fT>MIC [14]: 23%
- fT>MIC [15]: 19.6%
- fT>MIC [16]: 59.2%
- fT>MIC [17]: 22.5%
- fT>MIC [18]: 29.9%
- fT>MIC [19]: 19.1%
- fT>MIC [20]: 31.8%
- MIC [21]: 1 µg/mL (≈ 1.87 µM)
- MIC [22]: 0.25 µg/mL (≈ 0.468 µM)
- half-life [23]: 19.8 min
- Cmax [24]: 144000 ng/mL
- MIC [25]: 0.5 µg/mL (≈ 0.935 µM)
- fT>MIC [26]: 46.7%
- fT>MIC [27]: 29.7%
- MIC [28]: 0.5 µg/mL (≈ 0.935 µM)
- MIC [29]: 0.06 µg/mL (≈ 0.112 µM)
- fT>MIC [30]: 29.6%
- MIC [31]: 1 µg/mL (≈ 1.87 µM)
- half-life [32]: 19 min
- MIC [33]: 0.03 µg/mL (≈ 0.0561 µM)
